Reference: ChEMBL document CHEMBL1139884, “Structure-based design, synthesis, and A-site rRNA cocrystal complexes of functionally novel aminoglycoside antibiotics: C2" ether analogues of paromomycin” (2007)
In brackets after ≈: the same amount, converted by molar mass.

Key:
Staphylococcus aureus = test: Antimicrobial activity against Staphylococcus aureus ATCC 13709 after 20 to 24 hrs; type: functional
Procedure, shortened: (§1)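 Broth microdilution in duplicate; compound in 2.5% DMSO in water, overnight culture added to a final inoculum of about 10^2-10^3 CFU/well. Growth read as A595 after 20-24 h at 37°C, relative to a no-compound well. MIC reported as a range: complete inhibition at the higher concentration, viable cells at the lower. Ampicillin and tetracycline are the positive controls.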

Escherichia coli = test: Antimicrobial activity against Escherichia coli ATCC 25922 after 20 to 24 hrs; type: functional; procedure, shortened: as §1

MIC (Staphylococcus aureus) [µg/mL]	MIC (Escherichia coli) [µg/mL]	Compound
2.5 (≈ 2.78 µM)	> 10	NC[C@@H]1O[C@H](O[C@H]2[C@@H](OCCNCCc3cc(C(F)(F)F)cc(C(F)(F)F)c3)[C@H](O[C@@H]3[C@@H](O)[C@H](N)C[C@H](N)[C@H]3O[C@H]3O[C@H](CO)[C@@H](O)[C@H](O)[C@H]3N)O[C@@H]2CO)[C@H](N)[C@@H](O)[C@@H]1O
5 (≈ 6.43 µM)	20 (≈ 25.7 µM)	NC[C@@H]1O[C@H](O[C@H]2[C@@H](OCCOCCCc3ccccc3)[C@H](O[C@@H]3[C@@H](O)[C@H](N)C[C@H](N)[C@H]3O[C@H]3O[C@H](CO)[C@@H](O)[C@H](O)[C@H]3N)O[C@@H]2CO)[C@H](N)[C@@H](O)[C@@H]1O
6 (≈ 8.17 µM)	50 (≈ 68 µM)	NC[C@@H]1O[C@H](O[C@H]2[C@@H](OCCNc3ccccc3)[C@H](O[C@@H]3[C@@H](O)[C@H](N)C[C@H](N)[C@H]3O[C@H]3O[C@H](CO)[C@@H](O)[C@H](O)[C@H]3N)O[C@@H]2CO)[C@H](N)[C@@H](O)[C@@H]1O
12 (≈ 18.2 µM)	12 (≈ 18.2 µM)	NC[C@@H]1O[C@H](O[C@H]2[C@@H](OCCO)[C@H](O[C@@H]3[C@@H](O)[C@H](N)C[C@H](N)[C@H]3O[C@H]3O[C@H](CO)[C@@H](O)[C@H](O)[C@H]3N)O[C@@H]2CO)[C@H](N)[C@@H](O)[C@@H]1O
3 (≈ 4.09 µM)	20 (≈ 27.3 µM)	NC[C@@H]1O[C@H](O[C@H]2[C@@H](OCCCc3ccccc3)[C@H](O[C@@H]3[C@@H](O)[C@H](N)C[C@H](N)[C@H]3O[C@H]3O[C@H](CO)[C@@H](O)[C@H](O)[C@H]3N)O[C@@H]2CO)[C@H](N)[C@@H](O)[C@@H]1O
10 (≈ 11.3 µM)	> 40	NC[C@@H]1O[C@H](O[C@H]2[C@@H](OCCNCCN3C(=O)c4cccc5cccc(c45)C3=O)[C@H](O[C@@H]3[C@@H](O)[C@H](N)C[C@H](N)[C@H]3O[C@H]3O[C@H](CO)[C@@H](O)[C@H](O)[C@H]3N)O[C@@H]2CO)[C@H](N)[C@@H](O)[C@@H]1O
1.25 (≈ 1.58 µM)	> 10	NC[C@@H]1O[C@H](O[C@H]2[C@@H](OCCNC3CCCc4ccccc43)[C@H](O[C@@H]3[C@@H](O)[C@H](N)C[C@H](N)[C@H]3O[C@H]3O[C@H](CO)[C@@H](O)[C@H](O)[C@H]3N)O[C@@H]2CO)[C@H](N)[C@@H](O)[C@@H]1O (stereo partly specified)
5 (≈ 6.08 µM)	10 (≈ 12.2 µM)	COc1cc(CCNCCO[C@H]2[C@H](O[C@@H]3[C@@H](O)[C@H](N)C[C@H](N)[C@H]3O[C@H]3O[C@H](CO)[C@@H](O)[C@H](O)[C@H]3N)O[C@H](CO)[C@H]2O[C@H]2O[C@@H](CN)[C@@H](O)[C@H](O)[C@H]2N)cc(OC)c1
< 1.5	12 (≈ 15.7 µM)	NC[C@@H]1O[C@H](O[C@H]2[C@@H](OCCNCCc3cccnc3)[C@H](O[C@@H]3[C@@H](O)[C@H](N)C[C@H](N)[C@H]3O[C@H]3O[C@H](CO)[C@@H](O)[C@H](O)[C@H]3N)O[C@@H]2CO)[C@H](N)[C@@H](O)[C@@H]1O
1 (≈ 1.23 µM)	10 (≈ 12.3 µM)	NC[C@@H]1O[C@H](O[C@H]2[C@@H](OCCNCCc3ccc4ccccc4c3)[C@H](O[C@@H]3[C@@H](O)[C@H](N)C[C@H](N)[C@H]3O[C@H]3O[C@H](CO)[C@@H](O)[C@H](O)[C@H]3N)O[C@@H]2CO)[C@H](N)[C@@H](O)[C@@H]1O
0.6 (≈ 0.808 µM)	10 (≈ 13.5 µM)	CC(C)(C)CCNCCO[C@H]1[C@H](O[C@@H]2[C@@H](O)[C@H](N)C[C@H](N)[C@H]2O[C@H]2O[C@H](CO)[C@@H](O)[C@H](O)[C@H]2N)O[C@H](CO)[C@H]1O[C@H]1O[C@@H](CN)[C@@H](O)[C@H](O)[C@H]1N
2 (≈ 2.7 µM)	25 (≈ 33.7 µM)	NC[C@@H]1O[C@H](O[C@H]2[C@@H](OCCNC3CCNCC3)[C@H](O[C@H]3C(O[C@H]4O[C@H](CO)[C@@H](O)[C@H](O)[C@H]4N)[C@@H](N)C[C@@H](N)[C@@H]3O)O[C@@H]2CO)[C@H](N)[C@@H](O)[C@@H]1O (stereo partly specified)
6 (≈ 8.74 µM)	12 (≈ 17.5 µM)	CN(C)CCO[C@H]1[C@H](O[C@@H]2[C@@H](O)[C@H](N)C[C@H](N)[C@H]2O[C@H]2O[C@H](CO)[C@@H](O)[C@H](O)[C@H]2N)O[C@H](CO)[C@H]1O[C@H]1O[C@@H](CN)[C@@H](O)[C@H](O)[C@H]1N
> 100	> 100	NC[C@@H]1O[C@H](O[C@H]2[C@@H](OCCNCc3nc4ccccc4[nH]3)[C@H](O[C@@H]3[C@@H](O)[C@H](N)C[C@H](N)[C@H]3O[C@H]3O[C@H](CO)[C@@H](O)[C@H](O)[C@H]3N)O[C@@H]2CO)[C@H](N)[C@@H](O)[C@@H]1O
< 0.6	5 (≈ 6.31 µM)	COc1ccc(CCNCCO[C@H]2[C@H](O[C@@H]3[C@@H](O)[C@H](N)C[C@H](N)[C@H]3O[C@H]3O[C@H](CO)[C@@H](O)[C@H](O)[C@H]3N)O[C@H](CO)[C@H]2O[C@H]2O[C@@H](CN)[C@@H](O)[C@H](O)[C@H]2N)cc1
2 (≈ 2.72 µM)	12 (≈ 16.3 µM)	NC[C@@H]1O[C@H](O[C@H]2[C@@H](OCCNc3ccccn3)[C@H](O[C@@H]3[C@@H](O)[C@H](N)C[C@H](N)[C@H]3O[C@H]3O[C@H](CO)[C@@H](O)[C@H](O)[C@H]3N)O[C@@H]2CO)[C@H](N)[C@@H](O)[C@@H]1O
2 (≈ 2.85 µM)	6 (≈ 8.55 µM)	NCCNCCO[C@H]1[C@H](O[C@@H]2[C@@H](O)[C@H](N)C[C@H](N)[C@H]2O[C@H]2O[C@H](CO)[C@@H](O)[C@H](O)[C@H]2N)O[C@H](CO)[C@H]1O[C@H]1O[C@@H](CN)[C@@H](O)[C@H](O)[C@H]1N

MIC (Staphylococcus aureus) [µg/mL]	MIC (Escherichia coli) [µg/mL]	Compound
0.3 (≈ 0.392 µM)	3 (≈ 3.92 µM)	NC[C@@H]1O[C@H](O[C@H]2[C@@H](OCCNCc3ccc(N)nc3)[C@H](O[C@@H]3[C@@H](O)[C@H](N)C[C@H](N)[C@H]3O[C@H]3O[C@H](CO)[C@@H](O)[C@H](O)[C@H]3N)O[C@@H]2CO)[C@H](N)[C@@H](O)[C@@H]1O
3 (≈ 4.05 µM)	3 (≈ 4.05 µM)	NC[C@@H]1O[C@H](O[C@H]2[C@@H](OCCNC3CCCCC3)[C@H](O[C@@H]3[C@@H](O)[C@H](N)C[C@H](N)[C@H]3O[C@H]3O[C@H](CO)[C@@H](O)[C@H](O)[C@H]3N)O[C@@H]2CO)[C@H](N)[C@@H](O)[C@@H]1O
0.6 (≈ 0.722 µM)	5 (≈ 6.02 µM)	NC[C@@H]1O[C@H](O[C@H]2[C@@H](OCCNCCc3ccc(C(F)(F)F)cc3)[C@H](O[C@@H]3[C@@H](O)[C@H](N)C[C@H](N)[C@H]3O[C@H]3O[C@H](CO)[C@@H](O)[C@H](O)[C@H]3N)O[C@@H]2CO)[C@H](N)[C@@H](O)[C@@H]1O
3 (≈ 3.94 µM)	10 (≈ 13.1 µM)	NC[C@@H]1O[C@H](O[C@H]2[C@@H](OCCCCCc3ccccc3)[C@H](O[C@@H]3[C@@H](O)[C@H](N)C[C@H](N)[C@H]3O[C@H]3O[C@H](CO)[C@@H](O)[C@H](O)[C@H]3N)O[C@@H]2CO)[C@H](N)[C@@H](O)[C@@H]1O
3 (≈ 3.79 µM)	10 (≈ 12.6 µM)	NC[C@@H]1O[C@H](O[C@H]2[C@@H](OCCNCCCCc3ccccc3)[C@H](O[C@@H]3[C@@H](O)[C@H](N)C[C@H](N)[C@H]3O[C@H]3O[C@H](CO)[C@@H](O)[C@H](O)[C@H]3N)O[C@@H]2CO)[C@H](N)[C@@H](O)[C@@H]1O
3 (≈ 3.97 µM)	1.5 (≈ 1.98 µM)	NC[C@@H]1O[C@H](O[C@H]2[C@@H](OCCNCC3CCCNC3)[C@H](O[C@@H]3[C@@H](O)[C@H](N)C[C@H](N)[C@H]3O[C@H]3O[C@H](CO)[C@@H](O)[C@H](O)[C@H]3N)O[C@@H]2CO)[C@H](N)[C@@H](O)[C@@H]1O (stereo partly specified)
1 (≈ 1.24 µM)	10 (≈ 12.4 µM)	CC(=O)N(CCO[C@H]1[C@H](O[C@@H]2[C@@H](O)[C@H](N)C[C@H](N)[C@H]2O[C@H]2O[C@H](CO)[C@@H](O)[C@H](O)[C@H]2N)O[C@H](CO)[C@H]1O[C@H]1O[C@@H](CN)[C@@H](O)[C@H](O)[C@H]1N)CCc1ccccc1
> 100	> 100	N[C@H]1[C@@H](O[C@H]2[C@H](O[C@@H]3O[C@H](CO)[C@@H](O)[C@H]3O)[C@@H](O)[C@H](N)C[C@@H]2N)O[C@H](CO)[C@@H](O)[C@@H]1O
12 (≈ 24.1 µM)	6 (≈ 12 µM)	NCCO[C@H]1[C@H](O[C@@H]2[C@@H](O)[C@H](N)C[C@H](N)[C@H]2O[C@H]2O[C@H](CO)[C@@H](O)[C@H](O)[C@H]2N)O[C@H](CO)[C@H]1O
3 (≈ 4.19 µM)	25 (≈ 34.9 µM)	NCCCNCCO[C@H]1[C@H](O[C@@H]2[C@@H](O)[C@H](N)C[C@H](N)[C@H]2O[C@H]2O[C@H](CO)[C@@H](O)[C@H](O)[C@H]2N)O[C@H](CO)[C@H]1O[C@H]1O[C@@H](CN)[C@@H](O)[C@H](O)[C@H]1N
2 (≈ 3.04 µM)	12 (≈ 18.2 µM)	NCCO[C@H]1[C@H](O[C@@H]2[C@@H](O)[C@H](N)C[C@H](N)[C@H]2O[C@H]2O[C@H](CO)[C@@H](O)[C@H](O)[C@H]2N)O[C@H](CO)[C@H]1O[C@H]1O[C@@H](CN)[C@@H](O)[C@H](O)[C@H]1N
0.6 (≈ 0.784 µM)	6 (≈ 7.84 µM)	NC[C@@H]1O[C@H](O[C@H]2[C@@H](OCCNCc3ccnc(N)c3)[C@H](O[C@@H]3[C@@H](O)[C@H](N)C[C@H](N)[C@H]3O[C@H]3O[C@H](CO)[C@@H](O)[C@H](O)[C@H]3N)O[C@@H]2CO)[C@H](N)[C@@H](O)[C@@H]1O
6 (≈ 10.8 µM)	6 (≈ 10.8 µM)	NCCCNCCO[C@H]1[C@H](O[C@@H]2[C@@H](O)[C@H](N)C[C@H](N)[C@H]2O[C@H]2O[C@H](CO)[C@@H](O)[C@H](O)[C@H]2N)O[C@H](CO)[C@H]1O
5 (≈ 5.96 µM)	20 (≈ 23.8 µM)	NC[C@@H]1O[C@H](O[C@H]2[C@@H](OCCNCCc3ccc(-c4ccccc4)cc3)[C@H](O[C@@H]3[C@@H](O)[C@H](N)C[C@H](N)[C@H]3O[C@H]3O[C@H](CO)[C@@H](O)[C@H](O)[C@H]3N)O[C@@H]2CO)[C@H](N)[C@@H](O)[C@@H]1O
1.2 (≈ 1.36 µM)	5 (≈ 5.66 µM)	CCCCCCCCN(CCCCCCCC)CCO[C@H]1[C@H](O[C@H]2C(O[C@H]3O[C@H](CO)[C@@H](O)[C@H](O)[C@H]3N)[C@@H](N)C[C@@H](N)[C@@H]2O)O[C@H](CO)[C@H]1O[C@H]1O[C@@H](CN)[C@@H](O)[C@H](O)[C@H]1N (stereo partly specified)
0.6 (≈ 0.681 µM)	10 (≈ 11.4 µM)	NC[C@@H]1O[C@H](O[C@H]2[C@@H](OCCN(CCCc3ccccc3)CCc3ccccc3)[C@H](O[C@H]3C(O[C@H]4O[C@H](CO)[C@@H](O)[C@H](O)[C@H]4N)[C@@H](N)C[C@@H](N)[C@@H]3O)O[C@@H]2CO)[C@H](N)[C@@H](O)[C@@H]1O (stereo partly specified)
